According to ChEMBL document CHEMBL5223076, “Optimization of kinetic stabilizers of tetrameric transthyretin: A prospective ligand efficiency-guided approach” (Bioorg Med Chem, 2020):

Assays:
[1] = Inhibition of acid-induced fibrillogenesis of human Transthyretin Y78F mutant expressed in Escherichia coli BL21 (DE3) cells assessed as inhibition of fibril formation incubated for 30 mins by kinetic turbidimetric assay
Method in brief: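 TTR-Y78F in 20 mM K phosphate, 100 mM KCl, 1 mM EDTA, pH 7.6, preincubated with inhibitor 0–40 μM (final 5% DMSO) 30 min at 37 °C with shaking. Acidified with 400 mM KAcO/100 mM KCl/1 mM EDTA pH 4.2 to final 0.4 mg/mL TTR. A340 read at 1-min intervals for 1.5 h at 37 °C. Initial rates fitted to v0 = A + B·e^(−C[I]) to give IC50.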

[2] = species: Homo sapiens; assay: Inhibition of acid-induced fibrillogenesis of human Transthyretin Y78F mutant expressed in Escherichia coli BL21 (DE3) cells assessed as reduction in fibril formation at 40 uM incubated for 30 mins by kinetic turbidimetric assay relative to control
Method in brief: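 TTR-Y78F (final 0.4 mg/mL) preincubated 30 min at 37 °C with ligand up to 40 μM in 5% DMSO at pH 7.6. Aggregation triggered by pH 4.2 acetate buffer, then A340 followed for 1.5 h at 37 °C. From the exponential fit of initial rate versus concentration, RA% is the reduction in initial rate at high inhibitor concentration relative to no inhibitor.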

IC50 [1] [µM]	SMILES	inhibition [2] [%]
3.6	O=C(O)c1cc(-c2c(F)cc(F)cc2Cl)cc(Br)c1O	89
7.2	O=C(O)c1cc(-c2c(F)cc(F)cc2Cl)ccc1O	89.1
6	COC(=O)[C@@H](C)NC(=O)c1cc(-c2c(F)cc(F)cc2Cl)cc(I)c1O	89
3.7	COC(=O)CCNC(=O)c1cc(-c2c(F)cc(F)cc2Cl)cc(I)c1O	90
6.1	CCOc1cc(F)ccc1-c1ccc(O)c(C(=O)O)c1	88.8
4.3	CCOc1cc(F)ccc1-c1cc(Br)c(O)c(C(=O)O)c1	89.9
4.2	O=C(O)c1cc(-c2ccc(F)cc2F)cc(I)c1O	94
3.9	O=C(O)c1cc(-c2ccc(Cl)cc2F)cc(I)c1O	88.5
5.2	COc1cc(F)ccc1-c1cc(Br)c(O)c(C(=O)O)c1	95.5
7.2	O=C(O)c1cc(-c2ccc(F)cc2C(F)(F)F)cc(I)c1O	87
5.3	COc1cc(F)ccc1-c1cc(I)c(O)c(C(=O)O)c1	90.3
21.7	O=C(O)c1cc(-c2ccc(Cl)cc2F)ccc1O	77.3
6	COc1cc(F)ccc1-c1ccc(O)c(C(=O)O)c1	87.8
23.1	O=C(O)c1cc(-c2ccc(F)cc2C(F)(F)F)ccc1O	60.4
4.6	O=C(O)c1cc(-c2c(F)cc(F)cc2Cl)cc(I)c1O	91
5.1	CCOc1cc(F)ccc1-c1cc(I)c(O)c(C(=O)O)c1	91.1
